Assay [1] deals with Plasmodium falciparum. As to the kind of experiment: Antiparasitic activity against multidrug-resistant Plasmodium falciparum Dd2 infected in human RBC assessed as decrease in parasitemia after 60 hrs by Hoechst 33342 staining-based flow cytometric method. The format is functional. The note with it: Dd2, 60 h. In short, it runs like this: (§1)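 Sorbitol-synchronized early-stage parasites, adjusted to 1% parasitemia at 2% hematocrit. Serial dilutions of compound in DMSO (≤0.05% per well) applied in triplicate for 60 h. Cells stained with 16.2 μM Hoechst 33342 in PBS for 20 min at room temperature. Parasitemia read by flow cytometry; IC50 estimated from dose–response curves.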
A general note: A flow cytometer gives signals particle by particle.

Assay [2] is described as follows: Displacement of 5-(3-(4-(((5S,6S)-10-(3,5-dichlorophenylsulfonyl)-2-oxo-5-vinyl-3,10-diazabicyclo[4.3.1]decan-3-yl)methyl)-1H-1,2,3-triazol-1-yl)propylcarbamoyl)-2-(6-(dimethylamino)-3-(dimethyliminio)-3,10-dihydroanthracen-9-yl)benzoate from Chlamydia trachomatis Mip after 30 mins by fluorescence polarization assay. In a few lines:
(§2)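 Competitive fluorescence polarization against a TAMRA-labelled tracer in 20 mM NaCl, 20 mM HEPES pH 8.0, 0.002% Tween20. Ligand serially diluted 1:1 in DMSO, then diluted 50-fold into tracer-containing buffer and added to protein. Equilibrated 30 min at room temperature before polarization read. Competition curves fitted.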
(In general: Fluorescence polarisation rises when a labelled molecule tumbles more slowly, as on binding a larger partner.)

Assay [3] deals with Outer membrane protein MIP (Legionella pneumophila, UniProt Q70YI1). As to the kind of experiment: Displacement of 5-(3-(4-(((5S,6S)-10-(3,5-dichlorophenylsulfonyl)-2-oxo-5-vinyl-3,10-diazabicyclo[4.3.1]decan-3-yl)methyl)-1H-1,2,3-triazol-1-yl)propylcarbamoyl)-2-(6-(dimethylamino)-3-(dimethyliminio)-3,10-dihydroanthracen-9-yl)benzoate from Legionella pneumophila Mip after 30 mins by fluorescence polarization assay. In short, it runs like this: as §2
Outer membrane protein MIP, sequence (Q70YI1 21-233 limits assumed): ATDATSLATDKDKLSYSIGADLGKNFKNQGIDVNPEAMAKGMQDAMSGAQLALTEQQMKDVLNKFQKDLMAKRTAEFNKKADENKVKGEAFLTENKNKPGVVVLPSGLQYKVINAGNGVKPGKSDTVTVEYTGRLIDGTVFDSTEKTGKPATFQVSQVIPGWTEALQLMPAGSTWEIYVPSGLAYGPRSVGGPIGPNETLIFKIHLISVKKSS

In assay [4] the test system is Plasmodium falciparum. As to the kind of experiment: Antiparasitic activity against Plasmodium falciparum 3D7 infected in human RBC assessed as decrease in parasitemia after 60 hrs by Hoechst 33342 staining-based flow cytometric method. The format is functional. In short, it runs like this:
as §1

The test system of a further assay is Legionella pneumophila. As to the kind of experiment: Antibacterial activity against Legionella pneumophila Corby infected in differentiated human THP1 cells assessed as bacterial growth inhibition after 24 hrs. It counts as functional. In a few lines:
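THP-1 monocytes at 5 × 10^5 cells/mL were differentiated with 100 nM PMA for 2 days. L. pneumophila Corby grown 3 days on BCYE agar was added at MOI 1. After 2 h, extracellular bacteria were washed off with PBS and compound was added in medium (control 1% DMSO). At 2 and 24 h, cells were lysed with 0.1% Triton X-100 and dilutions plated on BCYE. Colonies counted after 3–4 days at 37 °C. Three independent experiments in duplicate.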

Assay [5] can be described thus: Displacement of 5-(3-(4-(((5S,6S)-10-(3,5-dichlorophenylsulfonyl)-2-oxo-5-vinyl-3,10-diazabicyclo[4.3.1]decan-3-yl)methyl)-1H-1,2,3-triazol-1-yl)propylcarbamoyl)-2-(6-(dimethylamino)-3-(dimethyliminio)-3,10-dihydroanthracen-9-yl)benzoate from […] FKBP35 after 30 mins by fluorescence polarization assay. The arrangement: species or system Plasmodium falciparum. In a few lines:
as §2

Assay [6] can be described thus: Displacement of 5-(3-(4-(((5S,6S)-10-(3,5-dichlorophenylsulfonyl)-2-oxo-5-vinyl-3,10-diazabicyclo[4.3.1]decan-3-yl)methyl)-1H-1,2,3-triazol-1-yl)propylcarbamoyl)-2-(6-(dimethylamino)-3-(dimethyliminio)-3,10-dihydroanthracen-9-yl)benzoate from Candida albicans FKBP12 after 30 mins by fluorescence polarization assay. In a few lines: as §2
In assay [7] the target is T1, Peptidyl-prolyl cis-trans isomerase Mip (Chlamydia pneumoniae, UniProt Q9Z7P3).
T1 sequence (Q9Z7P3 whole entry): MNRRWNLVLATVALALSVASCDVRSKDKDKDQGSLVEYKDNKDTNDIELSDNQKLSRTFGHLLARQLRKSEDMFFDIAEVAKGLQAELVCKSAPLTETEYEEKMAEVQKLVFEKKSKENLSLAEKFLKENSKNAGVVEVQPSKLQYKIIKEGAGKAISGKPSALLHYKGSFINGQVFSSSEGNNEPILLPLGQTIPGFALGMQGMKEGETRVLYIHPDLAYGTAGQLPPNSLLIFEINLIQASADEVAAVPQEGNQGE
As to the kind of experiment: Displacement of 5-(3-(4-(((5S,6S)-10-(3,5-dichlorophenylsulfonyl)-2-oxo-5-vinyl-3,10-diazabicyclo[4.3.1]decan-3-yl)methyl)-1H-1,2,3-triazol-1-yl)propylcarbamoyl)-2-(6-(dimethylamino)-3-(dimethyliminio)-3,10-dihydroanthracen-9-yl)benzoate from Chlamydia pneumoniae Mip after 30 mins by fluorescence polarization assay. In short, it runs like this: as §2

Assay [8] concerns the target T2, Peptidyl-prolyl cis-trans isomerase FKBP3 (Homo sapiens, UniProt Q00688).
T2 sequence (Q00688 whole entry): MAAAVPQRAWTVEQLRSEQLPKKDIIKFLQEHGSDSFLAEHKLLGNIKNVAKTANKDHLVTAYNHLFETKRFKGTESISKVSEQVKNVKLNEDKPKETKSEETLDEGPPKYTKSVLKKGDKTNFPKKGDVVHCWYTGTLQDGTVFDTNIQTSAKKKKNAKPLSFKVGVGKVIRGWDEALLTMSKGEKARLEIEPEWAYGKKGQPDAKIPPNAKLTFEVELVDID
Put plainly: Displacement of 5-(3-(4-(((5S,6S)-10-(3,5-dichlorophenylsulfonyl)-2-oxo-5-vinyl-3,10-diazabicyclo[4.3.1]decan-3-yl)methyl)-1H-1,2,3-triazol-1-yl)propylcarbamoyl)-2-(6-(dimethylamino)-3-(dimethyliminio)-3,10-dihydroanthracen-9-yl)benzoate from human FKBP25 after 30 mins by fluorescence polarization assay. In a few lines:
as §2

The target of assay [9] is Peptidyl-prolyl cis-trans isomerase FKBP1A (Homo sapiens, UniProt P62942). Put plainly: Displacement of 5-(3-(4-(((5S,6S)-10-(3,5-dichlorophenylsulfonyl)-2-oxo-5-vinyl-3,10-diazabicyclo[4.3.1]decan-3-yl)methyl)-1H-1,2,3-triazol-1-yl)propylcarbamoyl)-2-(6-(dimethylamino)-3-(dimethyliminio)-3,10-dihydroanthracen-9-yl)benzoate from human FKBP12 after 30 mins by fluorescence polarization assay. In short, it runs like this: as §2
Peptidyl-prolyl cis-trans isomerase FKBP1A, sequence (P62942 whole entry): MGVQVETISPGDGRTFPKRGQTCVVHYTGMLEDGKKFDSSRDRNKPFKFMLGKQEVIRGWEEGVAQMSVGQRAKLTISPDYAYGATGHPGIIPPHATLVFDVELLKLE

The target in assay [10] is Peptidyl-prolyl cis-trans isomerase FKBP1B (Homo sapiens, UniProt P68106). As to the kind of experiment: Displacement of 5-(3-(4-(((5S,6S)-10-(3,5-dichlorophenylsulfonyl)-2-oxo-5-vinyl-3,10-diazabicyclo[4.3.1]decan-3-yl)methyl)-1H-1,2,3-triazol-1-yl)propylcarbamoyl)-2-(6-(dimethylamino)-3-(dimethyliminio)-3,10-dihydroanthracen-9-yl)benzoate from human FKBP12.6 after 30 mins by fluorescence polarization assay. In short, it runs like this: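 Competitive fluorescence polarization with the fluorescent tracer in 20 mM NaCl, 20 mM HEPES pH 8.0, 0.002% Tween20. Ligand is serially diluted 1:1 in DMSO, then 1:50 into tracer-containing buffer. This mix is added to protein at 1.11× final concentration (protein:mix 45:5). After 30 min at room temperature to reach equilibrium, polarization is read and competition curves are fitted.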
Peptidyl-prolyl cis-trans isomerase FKBP1B, sequence (P68106 whole entry): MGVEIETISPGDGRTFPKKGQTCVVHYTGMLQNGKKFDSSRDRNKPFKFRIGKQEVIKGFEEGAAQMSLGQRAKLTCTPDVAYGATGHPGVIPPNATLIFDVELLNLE

Assay [11] has as its target T3, Peptidyl-prolyl cis-trans isomerase FKBP2 (Homo sapiens, UniProt P26885).
T3 sequence (P26885 whole entry): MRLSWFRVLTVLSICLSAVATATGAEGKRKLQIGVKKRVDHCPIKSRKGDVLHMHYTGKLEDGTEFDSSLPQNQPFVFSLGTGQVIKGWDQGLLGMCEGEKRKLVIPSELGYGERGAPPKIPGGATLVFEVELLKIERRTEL
Put plainly: Displacement of 5-(3-(4-(((5S,6S)-10-(3,5-dichlorophenylsulfonyl)-2-oxo-5-vinyl-3,10-diazabicyclo[4.3.1]decan-3-yl)methyl)-1H-1,2,3-triazol-1-yl)propylcarbamoyl)-2-(6-(dimethylamino)-3-(dimethyliminio)-3,10-dihydroanthracen-9-yl)benzoate from human FKBP13 after 30 mins by fluorescence polarization assay. In a few lines:
as §2

For assay [12], the target named is T4, Peptidyl-prolyl cis-trans isomerase FKBP5 (Homo sapiens, UniProt Q13451).
T4 sequence (Q13451 whole entry): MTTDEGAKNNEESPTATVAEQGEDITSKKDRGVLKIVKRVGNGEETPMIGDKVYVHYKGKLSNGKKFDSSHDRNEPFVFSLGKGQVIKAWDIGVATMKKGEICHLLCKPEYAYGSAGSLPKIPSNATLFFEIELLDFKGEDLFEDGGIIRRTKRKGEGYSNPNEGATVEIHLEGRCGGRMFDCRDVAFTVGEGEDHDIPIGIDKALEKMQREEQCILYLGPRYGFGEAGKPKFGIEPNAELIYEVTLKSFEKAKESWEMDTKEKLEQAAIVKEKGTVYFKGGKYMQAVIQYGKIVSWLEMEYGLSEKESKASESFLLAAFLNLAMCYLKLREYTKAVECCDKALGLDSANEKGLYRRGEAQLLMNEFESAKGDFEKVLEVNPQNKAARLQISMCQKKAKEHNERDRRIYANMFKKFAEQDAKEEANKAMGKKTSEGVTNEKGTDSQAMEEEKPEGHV
As to the kind of experiment: Displacement of 5-(3-(4-(((5S,6S)-10-(3,5-dichlorophenylsulfonyl)-2-oxo-5-vinyl-3,10-diazabicyclo[4.3.1]decan-3-yl)methyl)-1H-1,2,3-triazol-1-yl)propylcarbamoyl)-2-(6-(dimethylamino)-3-(dimethyliminio)-3,10-dihydroanthracen-9-yl)benzoate from human FKBP51 after 30 mins by fluorescence polarization assay. In a few lines:
as §2

Assay [13] has as its target T5, Peptidyl-prolyl cis-trans isomerase FKBP4 (Homo sapiens, UniProt Q02790).
T5 sequence (Q02790 whole entry): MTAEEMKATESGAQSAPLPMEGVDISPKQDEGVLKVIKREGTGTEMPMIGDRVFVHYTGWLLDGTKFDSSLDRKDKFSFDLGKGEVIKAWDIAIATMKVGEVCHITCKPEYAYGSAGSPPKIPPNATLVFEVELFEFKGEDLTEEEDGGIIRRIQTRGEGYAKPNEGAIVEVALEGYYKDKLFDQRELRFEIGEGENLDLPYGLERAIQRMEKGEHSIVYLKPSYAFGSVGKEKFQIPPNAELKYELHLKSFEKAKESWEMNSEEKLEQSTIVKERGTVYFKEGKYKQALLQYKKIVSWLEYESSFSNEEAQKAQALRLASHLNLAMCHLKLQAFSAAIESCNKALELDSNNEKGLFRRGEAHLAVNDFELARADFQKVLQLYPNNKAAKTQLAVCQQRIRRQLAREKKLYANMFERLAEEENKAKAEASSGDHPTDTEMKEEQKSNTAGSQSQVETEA
As to the kind of experiment: Displacement of 5-(3-(4-(((5S,6S)-10-(3,5-dichlorophenylsulfonyl)-2-oxo-5-vinyl-3,10-diazabicyclo[4.3.1]decan-3-yl)methyl)-1H-1,2,3-triazol-1-yl)propylcarbamoyl)-2-(6-(dimethylamino)-3-(dimethyliminio)-3,10-dihydroanthracen-9-yl)benzoate from human FKBP52 after 30 mins by fluorescence polarization assay. In short, it runs like this:
as §2

In the case of `CC[C@H]1CN(Cc2ccccn2)C(=O)[C@@H]2CCC[C@H]1N2S(=O)(=O)c1cc(Cl)cc(Cl)c1`, the IC50 (commonly the concentration needed to halve the response being measured) in the assay on Plasmodium falciparum [1] turned out to be 3.1 µM; in the assay with Plasmodium falciparum [4] (3D7, 60 h), 2.3 µM. Moreover, the Ki (commonly the equilibrium dissociation constant of an inhibitor or competing ligand from its target) in [2] turned out to be 1.81 µM; in [3] it was 0.598 µM; in assay [5] it was 0.0981 µM; in assay [6], 0.0401 µM; in assay [7], 0.399 µM. The Activity entry in the assay on Plasmodium falciparum [4] is “Dose-dependent effect”. The “growth inhibition (GI)” value with Legionella pneumophila was “Dose-dependent effect”.

Regarding `COC[C@H]1CN(Cc2ccccn2)C(=O)[C@@H]2CCC[C@H]1N2S(=O)(=O)c1cc(Cl)cc(Cl)c1`, the Ki in assay [8] is 1.13 µM; in [9], 0.00045 µM; in assay [10], 0.00123 µM; in assay [11], 0.0605 µM; in assay [12], 0.0245 µM; in [13], 0.0189 µM.

For the origin of these results see ChEMBL document CHEMBL4043294, “Chemogenomic Profiling of Human and Microbial FK506-Binding Proteins” (J Med Chem, 2018).
